Consider 17 molecules from ChEMBL document CHEMBL5055648, “Design, synthesis, and biological evaluation of novel Bcr-AblT315I inhibitors incorporating amino acids as flexible linker” (Bioorg Med Chem, 2021).

Usually IC50 stands for the concentration at which inhibition is half-maximal.

Test [1] deals with Bcr/Abl fusion protein (Homo sapiens, UniProt P00519). Put plainly: Inhibition of wild type Bcr-Abl (unknown origin) incubated for 1 hr in presence of ATP by ADP-Glo kinase assay. It counts as protein assay. A general note: In ADP-Glo the light output rises with the ADP produced.
For test [2], the target named is Bcr/Abl fusion protein (Homo sapiens, UniProt P00519, T315I). Put plainly: Inhibition of wild type Bcr-Abl T315I mutant (unknown origin) incubated for 1 hr in presence of ATP by ADP-Glo kinase assay. The format is protein assay.
The test system of test [3] is K562. Put plainly: Antiproliferative activity against human K562 cells assessed as inhibition of cell proliferation incubated for 48 hrs by MTT assay. It counts as functional, cell-based. To be noted: K562, 48 h. The gist of the method:
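MTT growth assay. K562 and K562R (T315I) cells grown in RPMI 1640 with 10% FBS. Hek293 and EA.hy926 cells grown in DMEM with 10% FBS. About 2.5 × 10^3 exponential-phase cells per well, preincubated 12 h at 37 °C in 5% CO2. Serially diluted compounds added for 48 h, then MTT at 0.5 mg/mL final for 4 h. Formazan dissolved in DMSO, A490 read, IC50 calculated from inhibition ratios.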
In general terms: Tetrazolium assays rely on reduction of a dye to a coloured formazan, in cell work by metabolically active cells.

With `CCN(CC)C(=O)c1cncc(-c2cccc(C(=O)N[C@@H](C)C(=O)Nc3ccc(Cl)c(C(F)(F)F)c3)c2)c1`, the IC50 was 0.29 µM in test [1], 86 µM in test [2] and 29.9 µM in test [3].

For the molecule `CCN(CC)C(=O)c1cncc(-c2ccc(C(=O)N[C@@H](C)C(=O)Nc3ccc(Cl)c(C(F)(F)F)c3)cc2)c1`, the IC50 stood at 0.011 µM in test [1], 59.9 µM in test [2] and 20.2 µM in test [3].

Take `CC(=O)Nc1ccc(-c2cccc(C(=O)N[C@H]3CN[C@@H](C(=O)Nc4ccc(Cl)c(C(F)(F)F)c4)C3)c2)cn1`: the half-inhibitory concentration (IC50) in test [1] was 0.49 µM; in test [2], 24.6 µM; in test [3] it was 8.71 µM.

Take `CCN(CC)C(=O)c1cncc(-c2cccc(C(=O)N[C@H]3CN[C@@H](C(=O)Nc4ccc(Cl)c(C(F)(F)F)c4)C3)c2)c1`: the IC50 in test [1] was found to be 3.75 µM; in test [2], 42.7 µM; in test [3] it was 24.9 µM.

As for `C[C@H](NC(=O)c1ccc(-c2cncc(C(=O)NCCN(C)C)c2)cc1)C(=O)Nc1ccc(Cl)c(C(F)(F)F)c1`, the values for the half-maximal inhibitory concentration (IC50) in test [1], in test [2] and in test [3] were 6.62 µM, 2.28 µM and 4.65 µM, respectively.

As to `C[C@H](NC(=O)c1cccc(-c2ccc(N)nc2)c1)C(=O)Nc1ccc(Cl)c(C(F)(F)F)c1`, the IC50 in test [1] amounted to 4.4 µM; in test [2], 86.8 µM; in test [3], 8.09 µM.

`CS(=O)(=O)Nc1ccc(-c2cccc(C(=O)N[C@H]3CN[C@@H](C(=O)Nc4ccc(Cl)c(C(F)(F)F)c4)C3)c2)cn1`: the IC50 in test [1] is 6.48 µM; in test [2] it was 16.2 µM; in test [3], 24.6 µM.

As for `C[C@H](NC(=O)c1cccc(-c2cncc(C(=O)NCCN(C)C)c2)c1)C(=O)Nc1ccc(Cl)c(C(F)(F)F)c1`, the IC50 in test [1] stood at 0.64 µM; in test [2], 2.41 µM; in test [3], 7.92 µM.

Turning to `C[C@H](NC(=O)c1cccc(-c2ccc(NC(=O)C(C)(C)C)nc2)c1)C(=O)Nc1ccc(Cl)c(C(F)(F)F)c1`, the IC50 in test [1] turned out to be 4.48 µM; in test [2] it was 244 µM; in test [3], 18.4 µM.

On to `C[C@H](NC(=O)c1ccc(-c2cncc(C(=O)NC3CC3)c2)cc1)C(=O)Nc1ccc(Cl)c(C(F)(F)F)c1`, for which the concentration for half-maximal inhibition (IC50) in test [1] was found to be 9.38 µM; in test [2], 4.99 µM; in test [3], 396 µM.

Turning to `C[C@H](NC(=O)c1ccc(-c2ccc(N)nc2)cc1)C(=O)Nc1ccc(Cl)c(C(F)(F)F)c1`, the 50% inhibitory concentration (IC50) came out at 0.77 µM in test [1], 7.51 µM in test [2] and 5.95 µM in test [3].

Turning to `C[C@H](NC(=O)c1ccc(-c2ccc(NS(C)(=O)=O)nc2)cc1)C(=O)Nc1ccc(Cl)c(C(F)(F)F)c1`, the IC50 in test [1] amounted to 3.77 µM; in test [2], 9.95 µM; in test [3], 7.24 µM.

For the molecule `CS(=O)(=O)Nc1ccc(-c2ccc(C(=O)N[C@H]3CN[C@@H](C(=O)Nc4ccc(Cl)c(C(F)(F)F)c4)C3)cc2)cn1`, the IC50 was 0.15 µM in test [1], 36.9 µM in test [2] and 45 µM in test [3].

Consider `C[C@H](NC(=O)c1cccc(-c2ccc(NS(C)(=O)=O)nc2)c1)C(=O)Nc1ccc(Cl)c(C(F)(F)F)c1`, for which the half-maximal inhibitory concentration (IC50) is 3.34 µM in test [1], 129 µM in test [2] and 4.66 µM in test [3].

In the case of `O=C(NC1CC1)c1cncc(-c2ccc(C(=O)N[C@H]3CN[C@@H](C(=O)Nc4ccc(Cl)c(C(F)(F)F)c4)C3)cc2)c1`, the 50% inhibitory concentration (IC50) was 61.2 µM in test [1], 39 µM in test [2] and 65.3 µM in test [3].

For `CN(C)CCNC(=O)c1cncc(-c2cccc(C(=O)N[C@H]3CN[C@@H](C(=O)Nc4ccc(Cl)c(C(F)(F)F)c4)C3)c2)c1`, the IC50 in test [1] is 2.41 µM; in test [2] it was 21.7 µM; in test [3], 19.8 µM.

With `CC(=O)Nc1ccc(-c2ccc(C(=O)N[C@H]3CN[C@@H](C(=O)Nc4ccc(Cl)c(C(F)(F)F)c4)C3)cc2)cn1`, the values for the IC50 in test [1], in test [2] and in test [3] were 34.5 µM, 13 µM and 22.8 µM, respectively.
